DTT redox prof: compounds producing H2O2 with reducing agent – biochemical, NIH compound library profiling, artefact control for MLSCN library redox annotation, primary screen. DTT-dependent redox cycling H2O2, phenol red/HRP absorbance; 100% = 100 µM peroxide control, 0% = buffer. activation, % at 10 µM. 200,000 compounds, 0.03% hits;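 active = activation of at least 50% relative to the plate's high and low controls in the primary single-dose screen; inactive = activation below 50%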;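 note: compound incubated with DTT at 0.8 mM final as the reducing agent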
Hep lipid drop: hepatic lipid droplet formation modulation; AML12 mouse hepatocytes, oleate lipid droplets, BODIPY imaging; inhibition, % at 6.5 µM; 240,000 compounds, 0.4% hits;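 active = lipid droplet intensity inhibited by at least 50%, with more than 500 cells counted; inconclusive = wells with under 300 cells, treated as cytotoxic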
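Assay system: AML12 hepatocytes (mouse) / Also added: 100 µM oleic acid challenge / Times: overnight treatment with compound plus oleate / Detection: high-content imaging of BODIPY-stained droplets and DAPI nuclei / Evaluation: % inhibition of lipid droplet signal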
T cruzi inh: T. cruzi replication inhibition | T. cruzi beta-gal in NIH3T3, luminescence, 90 h | inhibition, % (test concentration not listed) | 300,000 compounds, 1.4% hits | AID 1885;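 active = mean inhibition across valid replicates above about 55%, limit read from the data; inconclusive = mean below that limit but half or more replicates reach it; inactive = mean below it, under half of replicates reach it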;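 note: signal also drops with host cell toxicity which is not excluded here; higher percent means less beta-gal luminescence so fewer parasites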
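Material: NIH/3T3 host cells with β-galactosidase reporter T. cruzi; Input: 5,000 host fibroblasts per well; Medium: DMEM, 2% fetal bovine serum; Compound: 50 nL DMSO compound solution per well; Schedule: 3 h host attachment, then at least 90 h co-culture; Detection: luminescent β-galactosidase signal after 60 min lysis.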
MPTP inh: blocks calcium-induced mitochondrial swelling | isolated mouse mitochondria, Ca2+ swelling absorbance, 30 min | 360,000 compounds, 1.4% hits | inhibition, % at 10 µM | AID 602449;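 active = inhibition of 50% or more, scaled per plate between neutral and stimulator controls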
Lmaj promast: Leishmania major promastigote growth inhibition; Leishmania major promastigotes, resazurin fluorescence viability; inhibition, % at 10 µM; 200,000 compounds, 9% hits; AID 1063; in the data active = inhibition above about 50%;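 note: promastigotes grown with compound for 44 hours at 28 °C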
Rh123 counter: membrane potential counter-screen of mitochondrial pore inhibitors | inhibition, % at 10 µM | 5,000 compounds, 78% hits | AID 624504 | isolated mitochondria, Rhodamine 123 fluorescence | shares compounds with MPTP inh; in the data active = inhibition above about 22%
MPTP swell DR: dose response confirmation of mitochondrial permeability transition pore inhibitors; shares compounds with MPTP inh; isolated mitochondria swelling, absorbance; IC50, µM; 780 compounds, 58% hits; AID 651561; in the data active = IC50 below about 20 µM
MPTP cs DR: MPTP inhibitor counter-screen activity, dose response; 780 compounds, 49% hits; AID 651564; isolated mitochondria counterscreen, fluorescence read-out; shares compounds with MPTP inh; IC50, µM; in the data active = IC50 below about 80 µM
Of the large screens only hits and unclear results are named; the others gave an inactive call (follow-up assays come after a bar, where shown). The sample as a whole holds a higher share of hits than the screen did.

Cc1ccc(NC(=O)C(C)c2cccc(C(=O)c3ccccc3)c2)cc1O (stereo not drawn)	MPTP inh 96 | Rh123 counter 84
Cc1ccc(Cl)cc1NC(=O)COC(=O)CSc1ccccc1	none (no result: DTT redox prof, Hep lipid drop, T cruzi inh, Lmaj promast)
CC1=[N+](C)c2c(ccc3cccnc23)C1(C)C	MPTP inh 95, Lmaj promast 98 (no result: T cruzi inh) | Rh123 counter 82
O=C1CSC(=S)N1Cc1cccs1	none (no result: DTT redox prof, Hep lipid drop, T cruzi inh, Lmaj promast)
CC(NC(=O)Nc1ccc(Cl)cc1)c1ccccc1 (stereo not drawn)	none (no result: DTT redox prof, Lmaj promast)
Cc1cccc2c1NC(=O)C2(c1ccc(O)cc1)c1ccc(O)cc1	none (no result: Hep lipid drop)
Cc1cccc(C)c1NC(=S)Nc1ccc(Cl)c(Cl)c1	MPTP inh 98, Lmaj promast 55 | Rh123 counter 97
Cc1c(N2C(=O)c3cccc4cccc(c34)C2=O)cnn1C	none (no result: DTT redox prof, Lmaj promast)
O=C(C1CCC(=O)N(C2CC2)C1)N1CCN(c2cccc(Cl)c2)CC1 (stereo not drawn)	none (no result: DTT redox prof, Lmaj promast)
CN(C)CCCNS(=O)(=O)c1ccc(N2CCN(Cc3ccc4c(c3)OCO4)CC2)c([N+](=O)[O-])c1	MPTP inh 87 (no result: DTT redox prof, Lmaj promast) | Rh123 counter 93
COC(=O)c1cc2nc(-c3ccccc3)cc(C)n2n1	none
COc1ccc2nc3cc(Cl)ccc3c(Nc3cc(CN4CCCC4)c(O)c(CN4CCCC4)c3)c2n1	T cruzi inh 59, MPTP inh 72 (no result: DTT redox prof, Lmaj promast) | Rh123 counter inactive
Cc1cccc(NC(=O)CSc2nncn2N)c1C	none (no result: DTT redox prof, Hep lipid drop, T cruzi inh, Lmaj promast)
Cc1ccccc1C(=O)NNC(=S)NC(=O)c1ccc(Cl)cc1Cl	MPTP inh 76 | Rh123 counter inactive
NC(=S)NN=C1c2cc(Cl)ccc2-c2c1cc(Cl)cc2[N+](=O)[O-]	MPTP inh 93 (no result: DTT redox prof, Hep lipid drop, T cruzi inh, Lmaj promast) | Rh123 counter 74
Cc1cc(C)c(S(=O)(=O)N(CC(=O)O)CC(=O)O)c(C)c1	none
CC(=O)Nc1ccc(NC(=O)C(Sc2ccccc2)c2ccccc2)cc1 (stereo not drawn)	none (no result: DTT redox prof, Lmaj promast)
Clc1ccc(-c2nnc3n2-c2ccccc2SC3)cc1	none (no result: DTT redox prof, Lmaj promast)
CCSc1nnc(NC(=O)C(CC)(C(F)(F)F)C(F)(F)F)s1	MPTP inh 54 | Rh123 counter 106
COc1ccc2c(c1)c(=O)c(Br)c(C)n2Cc1ccccc1	none (no result: Hep lipid drop)
O=C(O)CCCNc1c(C(=O)Nc2ccc(Cl)cc2)cc([N+](=O)[O-])cc1[N+](=O)[O-]	MPTP inh 88 | Rh123 counter 94
CCC(C(=O)NNC(=O)c1cnccn1)c1ccccc1 (stereo not drawn)	none
Cc1ccc2[nH]c3c(N4CCN(Cc5ccccc5)CC4)ncnc3c2c1	MPTP inh 85, Lmaj promast 57 | Rh123 counter 68
O=C(CN1CCN(C(=O)c2ccc(-c3nc4ccccc4s3)o2)CC1)Nc1ccc(F)cc1	none (no result: DTT redox prof, Hep lipid drop, T cruzi inh, Lmaj promast)
Cc1cccc(NC2SC(=O)NC2=O)c1 (stereo not drawn)	none
O=S(=O)(c1ccc(OC(F)(F)F)cc1)N1CCCC(N2CCOCC2)C1 (stereo not drawn)	none (no result: DTT redox prof, Lmaj promast)
CN(C)CCCN1c2ccccc2Sc2ccc(Cl)cc21	MPTP inh 91, Lmaj promast 83 | Rh123 counter inactive | MPTP swell DR 5 | MPTP cs DR inactive
CCN(Cc1ccncc1)C(=O)c1ccccc1NS(=O)(=O)c1ccc(Br)cc1	none (no result: DTT redox prof, Lmaj promast)
CCN1C(=O)/C(=C2\SC(=S)N(NC(=O)c3ccccc3O)C2=O)c2ccccc21	MPTP inh 87 (no result: DTT redox prof, Lmaj promast) | Rh123 counter 32
CCN(CC)S(=O)(=O)c1ccc(N2CCN(c3ccccc3OC)CC2)c(N)c1	MPTP inh 108 (no result: DTT redox prof, Lmaj promast) | Rh123 counter 98
O=c1c2ccccc2c2ccccc2c(=O)n1Cc1ccc2c(c1)OCO2	none (no result: DTT redox prof, Hep lipid drop, T cruzi inh, Lmaj promast)
O=S(=O)(c1ccc(Br)s1)N1CCN(c2ccnc3cc(Cl)ccc23)CC1	MPTP inh 65 (no result: DTT redox prof, Lmaj promast) | Rh123 counter 36
COc1ccc(COCC(O)CN2CCC(CN3C(=O)c4cccc5cccc(c45)C3=O)CC2)cc1OC (stereo not drawn)	MPTP inh 90 | Rh123 counter inactive | MPTP swell DR 6.3 | MPTP cs DR 46
COc1ccc(CCNc2ccc(N3C(=O)CC(C)C3=O)cc2[N+](=O)[O-])cc1OC (stereo not drawn)	MPTP inh 96.2 | Rh123 counter 81.7
O=Cc1cc([N+](=O)[O-])ccc1N1CCN(Cc2ccc3c(c2)OCO3)CC1	none (no result: DTT redox prof, Lmaj promast)
COCCn1c(SCC(=O)NC(C)c2ccc(F)cc2)nc2ccccc21 (stereo not drawn)	none (no result: DTT redox prof, Lmaj promast)
O=C1c2cccc3cccc(c23)C(=O)N1CCN1CCN(CC(O)COCc2ccc(Cl)cc2)CC1 (stereo not drawn)	none
Cc1nc2ccccn2c1C(=O)CSc1ccc(Cl)cc1Cl	MPTP inh 72 (no result: Hep lipid drop) | Rh123 counter inactive
c1ccc(CN2CCN(CCOCCOc3cccc4ccccc34)CC2)cc1	MPTP inh 82 | Rh123 counter inactive | MPTP swell DR inactive | MPTP cs DR 74
Oc1ccc(-c2nnc(SCC3CCCCC3)o2)cc1	MPTP inh 55 (no result: Hep lipid drop) | Rh123 counter 54
Cc1onc(-c2ccccc2)c1C(=O)NNC(=S)NC(=O)/C=C/c1ccccc1	MPTP inh 93 | Rh123 counter inactive
CCOC(=O)c1c(COc2ccccc2)oc2ccc(O)cc12	none (no result: Hep lipid drop, MPTP inh)
OC(c1ccccc1)c1ncc(-c2cccc(F)c2)[nH]1 (stereo not drawn)	none (no result: DTT redox prof, Hep lipid drop, T cruzi inh, Lmaj promast)
Cc1ccc(NC(=O)CN2C(=O)NC(C)(C3CC3)C2=O)cc1S(=O)(=O)N1CCCCC1 (stereo not drawn)	none (no result: DTT redox prof, Hep lipid drop, T cruzi inh, Lmaj promast)
Nc1cc(OCC(F)(F)F)cc([N+](=O)[O-])c1	none
Cc1nc(N2CCC(C)CC2)c2c(C)c(C(=O)Nc3ccc(C(F)(F)F)cc3)sc2n1	T cruzi inh 61, MPTP inh 88 | Rh123 counter 38
CCOC(=O)CNc1nnc(SCC(=O)OCC)[nH]c1=O	MPTP inh 58 (no result: Hep lipid drop) | Rh123 counter inactive | MPTP swell DR inactive | MPTP cs DR inactive
Cc1cc(/C=C2/SC(=S)N(c3ccc([N+](=O)[O-])cc3)C2=O)c(C)n1-c1cccnc1	T cruzi inh 59, MPTP inh 95, Lmaj promast 91 | Rh123 counter 95
CCCN(CCC)CCCNC(=O)CN1C(=O)CSc2ccc(S(=O)(=O)N3CCOCC3)cc21	none
Cc1ccc(CN2CCN(C3CCC3)CC2CCO)cc1 (stereo not drawn)	none (no result: DTT redox prof, Lmaj promast)
COc1ccc(/C(C)=N/OCC(=O)N=Nc2c(O)[nH]c3ccc(Br)cc23)cc1	MPTP inh 57 | Rh123 counter inactive | MPTP swell DR inactive | MPTP cs DR 10
CCc1nn2cc(C(=O)c3cc(Cl)ccc3O)cnc2c1-c1ccc(F)cc1	MPTP inh 100 | Rh123 counter 93
O=S1(=O)C[C@H](N2CCN(CC3CC3)CC2)[C@@H](COCc2ccccc2)N1	none (no result: DTT redox prof, Hep lipid drop, T cruzi inh, Lmaj promast)

Compound activity as filed in PubChem.
